Measurements: ChEMBL document CHEMBL1151801, “Synthesis of new indeno[1,2-e]pyrimido[4,5-b][1,4]diazepine-5,11-diones as potential antitumor agents” (2008)
Active and inactive are the calls of the source.

Assays:
[1] = system: TK-10; experiment: Antitumor activity against human TK10 cells after 48 hrs by SRB assay; type: functional; conditions: TK-10, 48 h
Outline: (§1)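 NCI in vitro human tumor cell line screen. Continuous 48 h drug exposure at five concentrations (100, 10, 1.0, 0.1 and 0.01 µM). Cell growth estimated by sulforhodamine B protein staining. GI50 defined as the concentration giving 50% reduction in net protein increase versus control cells over the incubation.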

[2] = system: SK-MEL-28; experiment: Antitumor activity against human SK-MEL-28 cells after 48 hrs by SRB assay; type: functional; conditions: SK-MEL-28, 48 h
Outline: (§2)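 NCI in vitro human tumor cell line screen. Cells were exposed continuously to compound for 48 h at five concentration levels (100, 10, 1.0, 0.1 and 0.01). Growth was estimated by sulforhodamine B protein staining. GI50 is the concentration giving a 50% reduction in net protein increase relative to control cells over the incubation.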

[3] = system: MCF7; experiment: Antitumor activity against human MCF7 cells after 48 hrs by SRB assay; type: functional; conditions: MCF7, 48 h; outline: as §2
[4] = system: OVCAR-5; experiment: Antitumor activity against human OVCAR5 cells after 48 hrs by SRB assay; type: functional; conditions: OVCAR-5, 48 h; outline: as §2
[5] = system: SK-MEL-5; experiment: Antitumor activity against human SK-MEL-5 cells after 48 hrs by SRB assay; type: functional; conditions: SK-MEL-5, 48 h; outline: as §2
[6] = system: DU-145; experiment: Antitumor activity against human DU145 cells after 48 hrs by SRB assay; type: functional; conditions: DU-145, 48 h; for CC50: read-out: LC50 (the source's name); outline: as §2
[7] = system: Malme-3M; experiment: Antitumor activity against human MALME-3M cells after 48 hrs by SRB assay; type: functional; outline: as §2
[8] = system: RXF 393; experiment: Antitumor activity against human […] cells after 48 hrs by SRB assay; type: functional; conditions: RXF 393, 48 h; outline: as §2
[9] = system: OVCAR-3; experiment: Antitumor activity against human OVCAR-3 cells after 48 hrs by SRB assay; type: functional; conditions: OVCAR-3, 48 h; for CC50: read-out: LC50 (the source's name); outline: as §2
[10] = Antitumor activity against human Hs 578T cells after 48 hrs by SRB assay; type: functional; conditions: for CC50: read-out: LC50 (the source's name); outline: as §2
[11] = system: NCI60; experiment: Antitumor activity against human NCI60 cells at 1 uM; type: functional, cell-based
[12] = system: SF-268; experiment: Antitumor activity against human SF268 cells after 48 hrs by SRB assay; type: functional; conditions: SF-268, 48 h; for CC50: read-out: LC50 (the source's name); outline: as §2
[13] = system: M14; experiment: Antitumor activity against human M14 cells after 48 hrs by SRB assay; type: functional; conditions: M14, 48 h; outline: as §2
[14] = system: UACC-62; experiment: Antitumor activity against human UACC62 cells after 48 hrs by SRB assay; type: functional; conditions: UACC-62, 48 h; outline: as §1
[15] = system: SNB-19; experiment: Antitumor activity against human SNB19 cells after 48 hrs by SRB assay; type: functional; conditions: SNB-19, 48 h; outline: as §2
[16] = system: IGROV-1; experiment: Antitumor activity against human IGROV1 cells after 48 hrs by SRB assay; type: functional; conditions: IGROV-1, 48 h; for CC50: read-out: LC50 (the source's name); outline: as §2
[17] = system: NCI-H23; experiment: Antitumor activity against human NCI-H23 cells after 48 hrs by SRB assay; type: functional; conditions: NCI-H23, 48 h; outline: as §2
[18] = system: LOX IMVI; experiment: Antitumor activity against human LOXIMVI cells after 48 hrs by SRB assay; type: functional; outline: as §2
[19] = system: NCI/ADR-RES; experiment: Antitumor activity against human NCI/ADR-RES cells after 48 hrs by SRB assay; type: functional; outline: as §2
[20] = read-out: LC50 (the source's name)

## CSc1nc2c(c(=O)[nH]1)NC1=C(C(=O)c3ccccc31)C(c1ccc(F)cc1)N2 (centres undefined)
[1]
  GI50: 12.9 µM
[1]; [20]
  CC50: > 100 µM
[2]
  GI50: 9.03 µM
[2]; [20]
  CC50: > 100 µM
[3]
  GI50: 5.18 µM
  LC50 (concentration causing 50% net cell kill): > 100 µM
[4]
  GI50: 17.7 µM
[4]; [20]
  CC50: 95.6 µM
[5]
  GI50: 6.13 µM
[5]; [20]
  CC50: > 100 µM
[6]
  GI50: 16.2 µM
  CC50: > 100 µM
[7]
  GI50: 19.6 µM
[7]; [20]
  CC50: > 100 µM
[8]
  GI50: 14.5 µM
[8]; [20]
  CC50: 92.8 µM
[9]
  GI50: 3.38 µM
  CC50: 61.8 µM
[10]
  GI50: 5.85 µM
  CC50: > 100 µM
[11]
  Activity: Active
[12]
  GI50: 12.7 µM
  CC50: > 100 µM
[13]
  GI50: 6.29 µM
[13]; [20]
  CC50: > 100 µM
[14]
  GI50: 3.04 µM
[14]; [20]
  CC50: > 100 µM
[15]
  GI50: 15.9 µM
[15]; [20]
  CC50: > 100 µM
[16]
  GI50: 11.3 µM
  CC50: > 100 µM
[17]
  GI50: 13.5 µM
  LC50: > 100 µM
[18]
  GI50: 8.78 µM
[18]; [20]
  CC50: 95.2 µM
[19]
  GI50: 6.42 µM
  LC50: > 100 µM

## CSc1nc2c(c(=O)[nH]1)NC1=C(C(=O)c3ccccc31)C(c1ccccc1)N2 (centres undefined)
[3]
  GI50: 2.4 µM
  LC50 (concentration causing 50% net cell kill): > 100 µM
[6]
  GI50: 13.4 µM
  CC50: > 100 µM
[9]
  GI50: 2.12 µM
  CC50: 46.4 µM
[10]
  GI50: 2.1 µM
  CC50: > 100 µM
[11]
  Activity: Active
[12]
  GI50: 4.55 µM
  CC50: > 100 µM
[16]
  GI50: 4.54 µM
  CC50: > 100 µM
[17]
  GI50: 5.82 µM
  LC50: > 100 µM
[19]
  GI50: 4.54 µM
  LC50: > 100 µM
